The target of data set [1] is Dipeptidyl peptidase 4 (Rattus norvegicus) (UniProt P14740). Kind of data set: Ex vivo inhibition of DPP4 in Sprague-Dawley rat plasma at 1 mg/kg, po after 6 hrs. The class given is organism-based. On the set-up: dose 1 mg/kg. In short, it runs like this: (§1)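 Male SD rats, 6–7 weeks old, fasted at least 8 h, given a single oral dose of 1 mg/kg in 0.5% methyl cellulose. Jugular vein blood taken before dosing and serially to 10 h (12 h in the species comparison). Plasma mixed with substrate (50 µL of 60 µM Gly-Pro-AMC). Initial fluorescence rate over 15 min at 37 °C; % inhibition is relative to basal activity.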
Chain of Dipeptidyl peptidase 4 (Rattus norvegicus) (P14740 whole entry, looked up): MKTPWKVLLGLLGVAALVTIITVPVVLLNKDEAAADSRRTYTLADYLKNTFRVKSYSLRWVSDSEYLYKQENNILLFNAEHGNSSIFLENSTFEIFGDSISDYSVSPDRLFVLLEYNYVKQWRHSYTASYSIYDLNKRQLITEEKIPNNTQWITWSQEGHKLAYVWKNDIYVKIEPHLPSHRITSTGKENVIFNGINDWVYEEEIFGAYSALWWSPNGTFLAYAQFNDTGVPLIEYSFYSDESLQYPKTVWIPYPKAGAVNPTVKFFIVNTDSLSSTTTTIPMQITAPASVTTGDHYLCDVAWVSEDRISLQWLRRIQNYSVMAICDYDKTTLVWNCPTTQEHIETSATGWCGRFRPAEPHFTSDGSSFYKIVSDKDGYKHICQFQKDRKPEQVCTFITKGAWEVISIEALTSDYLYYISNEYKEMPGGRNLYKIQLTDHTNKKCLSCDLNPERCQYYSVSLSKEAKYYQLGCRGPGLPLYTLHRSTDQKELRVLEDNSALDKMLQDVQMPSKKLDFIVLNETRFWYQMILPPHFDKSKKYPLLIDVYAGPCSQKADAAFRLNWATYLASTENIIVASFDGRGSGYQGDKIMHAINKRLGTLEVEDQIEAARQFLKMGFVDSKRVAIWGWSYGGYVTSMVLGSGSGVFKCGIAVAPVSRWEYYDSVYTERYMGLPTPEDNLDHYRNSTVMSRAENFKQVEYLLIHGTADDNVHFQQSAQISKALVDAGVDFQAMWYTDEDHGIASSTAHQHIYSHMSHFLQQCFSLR

Data set [2] can be described thus: Stability in Tris buffer at pH 7.4 after 24 hrs. The note with it: read-out: Stability. Format: physicochemical. In short, it runs like this:
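Remaining percentage measured after incubation in 100 mM Tris buffer, pH 7.4, at room temperature for 24 h.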

The subject of another data set is Canis familiaris. Put plainly: Ex vivo inhibition of DPP4 in Beagle dog at 1 mg/kg, po after 12 hrs. The class given is functional. The note with it: Canis lupus familiaris. In short, it runs like this: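 Male beagle dogs (11–15 kg) and male cynomolgus monkeys (3.5–6 kg), fasted 8 h, given a single oral dose of 1 mg/kg in 0.5% methyl cellulose. Femoral vein blood taken before dosing and at 12 h. Plasma DPP-IV activity measured as the initial rate of Gly-Pro-AMC cleavage (fluorescence, ex 355/em 460 nm, 37 °C); % inhibition is relative to basal activity.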

Data set [3] addresses Dipeptidyl peptidase 4 (Rattus norvegicus) (UniProt P14740). Kind of data set: Ex vivo inhibition of DPP4 in Sprague-Dawley rats plasma at 1 mg/kg, po after 10 hrs. On the set-up: dose 1 mg/kg. The class given is organism-based. The method, boiled down: as §1
Data set [4] shares this target. Kind of data set: Ex vivo inhibition of DPP4 in Sprague-Dawley rats plasma at 1 mg/kg, po after 12 hrs. Also on record: dose 1 mg/kg. Format: organism-based. In short, it runs like this:
as §1

A further data set relates to Cynomolgus monkey. Put plainly: animal or person. The note with it: Macaca fascicularis, po, 12 h, read-out: Inhibition.
For data set [5], the system named is Rattus norvegicus. Put plainly: Suppression of glucose level in Sprague-Dawley rats at 1 mg/kg, po administered 30 mins prior to glucose by glucose tolerance test after 12 hrs. The class given is functional, organism-based. Also on record: dose 1 mg/kg. The method, boiled down: (§2)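 Male SD rats (364–473 g), fasted at least 20 h, given vehicle (0.5% methyl cellulose) or 1 mg/kg orally at −0.5 h. Oral glucose 1 g/kg given at 0, 6 and 12 h. Tail-vein blood collected into heparinized tubes from −0.08 h to 14 h. Plasma glucose measured by glucose oxidase–peroxidase dye method.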

In data set [6] the test system is Rattus norvegicus. Put plainly: Suppression of glucose level in Sprague-Dawley rats at 1 mg/kg, po administered 30 mins prior to glucose by glucose tolerance test. Format: functional, organism-based. On the set-up: dose 1 mg/kg. In short, it runs like this: as §2
The subject of data set [7] is Rattus norvegicus. Kind of data set: Suppression of glucose level in Sprague-Dawley rats at 1 mg/kg, po administered 30 mins prior to glucose by glucose tolerance test after 6 hrs. Format: functional, organism-based. On the set-up: dose 1 mg/kg. The method, boiled down:
as §2

The structures appear in SMILES notation. Active and inactive are the calls of the source. The calls are words filed in the database; no cut-off is given here.

The values that follow come from ChEMBL document CHEMBL1147187, “Design and synthesis of new potent dipeptidyl peptidase IV inhibitors with enhanced ex vivo duration” (Bioorg Med Chem, 2007).

For orientation: inhibition means how much of the control response was suppressed.

As for `CN(C)C(=O)[C@@H]1CN[C@H](C(=O)N2CCC[C@H]2C#N)C1`, the inhibition turned out to be 76% in data set [1], 52% in [3] and 24% in data set [4]. For the same compound, in [2], the remaining at 24 h came out at 52%. Further, the inhibition in vivo at 1 mg/kg with Canis familiaris is 45%; in the data set on Cynomolgus monkey, 44%.

Consider `N#C[C@@H]1CCCN1C(=O)[C@@H]1C[C@H](C(=O)N2CCSCC2)CN1`, for which the inhibition in data set [1] is 72%; in data set [3] it was 19%.

`C[C@@H]1N[C@H](C(=O)N2CCC[C@H]2C#N)C[C@@H]1C(=O)N(C)C`: the inhibition in data set [1] was 95%; in data set [3], 84%; in data set [4], 81%. Moreover, the remaining at 24 h in data set [2] is 92%. Also, the outcome in the data set with Rattus norvegicus [5], with Rattus norvegicus [6] and in the data set with Rattus norvegicus [7] was Active. Also, the inhibition in vivo at 1 mg/kg in the data set on Canis familiaris amounted to 98%; in the data set with Cynomolgus monkey it was 93%.

Turning to `C[C@@H]1N[C@H](C(=O)N2CCC[C@H]2C#N)C[C@@H]1C(=O)N1CCCC1`, the inhibition in data set [1] was 94%; in [3], 88%; in [4] it was 82%. The inhibition in vivo at 1 mg/kg in the data set with Canis familiaris and in the data set on Cynomolgus monkey was 95% in each case.

Take `CCCNC(=O)[C@@H]1CN[C@H](C(=O)N2CCC[C@H]2C#N)C1`: the inhibition amounted to 59% in data set [1] and 21% in [3].

As for `CCNC(=O)[C@@H]1CN[C@H](C(=O)N2CCC[C@H]2C#N)C1`, the inhibition in data set [1] was 60%; in data set [3], 19%.

In data set [1], `N#C[C@@H]1CCCN1C(=O)[C@@H]1CCCN1` displayed an inhibition of 20%.

Consider `C[C@@H]1N[C@H](C(=O)N2CCC[C@H]2C#N)C[C@@H]1C(=O)N1CCCCC1`, for which the inhibition in data set [1] turned out to be 91%; in data set [3], 81%.

For the compound `C[C@@H]1N[C@H](C(=O)N2CCC[C@H]2C#N)C[C@@H]1C(=O)N1CCC1`, the inhibition in data set [1] amounted to 94%; in data set [3], 88%.

In the case of `N#C[C@@H]1CCCN1C(=O)[C@@H]1C[C@H](CC(=O)O)CN1`, the inhibition in data set [1] amounted to 58%.

The compound `C=CC[C@@H]1CN[C@H](C(=O)N2CCC[C@H]2C#N)C1` returned an inhibition in data set [1] of 38%.

Turning to `CCN(C)C(=O)[C@@H]1CN[C@H](C(=O)N2CCC[C@H]2C#N)C1`, the inhibition in data set [1] stood at 71%; in data set [3], 34%.

Consider `C[C@@H]1N[C@H](C(=O)N2CCC[C@H]2C#N)C[C@@H]1C(=O)N1CCOCC1`, for which the inhibition in [1] came to 94%; in data set [3], 85%. Also, the inhibition in vivo at 1 mg/kg was 98% in the data set with Canis familiaris and 90% in the data set on Cynomolgus monkey.

`N#C[C@@H]1CCCN1C(=O)[C@@H]1C[C@H](C(=O)N2CCC2)CN1`: the inhibition in data set [1] was determined as 77%; in [3] it was 46%.

On to `CN(C)C(=O)C[C@@H]1CN[C@H](C(=O)N2CCC[C@H]2C#N)C1`, for which the inhibition in [1] was determined as 66%.

As to `N#C[C@@H]1CCCN1C(=O)[C@@H]1C[C@H](C(=O)N2CCCC2)CN1`, the results for the inhibition in data set [1] and in [3] were 85% and 40%, respectively.

On to `N#C[C@@H]1CCCN1C(=O)[C@@H]1C[C@H](CO)CN1`, for which, in data set [1], the inhibition stood at 64%.

Consider `N#C[C@@H]1CCCN1C(=O)[C@@H]1C[C@H](C(=O)N2CCCCC2)CN1`, for which the inhibition in data set [1] worked out at 84%; in data set [3], 50%.

Take `N#C[C@@H]1CCCN1C(=O)[C@@H]1C[C@H](C(=O)N2CCCCCCC2)CN1`: the inhibition in data set [1] worked out at 63%.

In data set [1], `CN(C)C(=O)CC[C@@H]1CN[C@H](C(=O)N2CCC[C@H]2C#N)C1` showed an inhibition of 58%.

For the compound `N#C[C@@H]1CCCN1C(=O)[C@@H]1C[C@H](CCO)CN1`, the inhibition in data set [1] is 64%.

Consider `CCN(C)C(=O)[C@H]1C[C@@H](C(=O)N2CCC[C@H]2C#N)N[C@H]1C`, for which the values for the inhibition in data set [1], in data set [3] and in data set [4] were 92%, 79% and 74%, respectively. For the same compound, the inhibition in vivo at 1 mg/kg in the data set on Canis familiaris is 89%; with Cynomolgus monkey, 95%.

As for `CNC(=O)[C@@H]1CN[C@H](C(=O)N2CCC[C@H]2C#N)C1`, the inhibition in data set [1] amounted to 75%; in [3], 28%.

In turn, `CCN(CC)C(=O)[C@@H]1CN[C@H](C(=O)N2CCC[C@H]2C#N)C1` came in with an inhibition in data set [1] of 43%.

Turning to `C[C@@H]1N[C@H](C(=O)N2CCC[C@H]2C#N)C[C@@H]1C(=O)N1Cc2ccccc2C1`, the inhibition is 86% in data set [1], 77% in data set [3] and 71% in [4]. For the same compound, the inhibition in vivo at 1 mg/kg in the data set with Canis familiaris amounted to 16%.

With `CCC[C@@H]1CN[C@H](C(=O)N2CCC[C@H]2C#N)C1`, in [1], the inhibition stood at 50%.

Take `C[C@@H]1N[C@H](C(=O)N2CCC[C@H]2C#N)C[C@@H]1C(=O)N1CCSCC1`: the inhibition was 92% in data set [1] and 85% in data set [3].

With `N#C[C@@H]1CCCN1C(=O)[C@@H]1C[C@H](C(=O)N2CCCCCC2)CN1`, the inhibition in data set [1] is 68%.

For `N#C[C@@H]1CCCN1C(=O)[C@@H]1C[C@H](C(N)=O)CN1`, the inhibition was found to be 47% in data set [1] and 20% in data set [3].

Regarding `N#C[C@@H]1CCCN1C(=O)[C@@H]1C[C@H](C(=O)N2CCOCC2)CN1`, the inhibition in [1] amounted to 73%; in data set [3], 44%.
